WT yeast gro inh: growth inhibition of WT yeast, mitochondrial fusion screen; mitochondrial fusion phenotypic screen, WT strain; 2.1% of 190,000 active; inhibition, % at 10 µM; AID 1362; in the data active = inhibition above about 58%; tested in S. cerevisiae
p47phox inh: blocks human p47phox regulatory protein of NADPH oxidases; p47phox/p22phox peptide binding, fluorescence polarization, 2 h; inhibition, % at 24.7 µM; 0.53% of 220,000 active
RBBP9 inh: blocks human serine hydrolase RBBP9. inhibition, % at 7.94 µM. recombinant RBBP9, FP-Rh probe fluorescence polarization. 0.2% of 220,000 active. O75884;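 active = inhibition above the campaign mean of all tested compounds plus 3 SD, cut at about 14% in these data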
Target sequence (O75884 whole entry, looked up): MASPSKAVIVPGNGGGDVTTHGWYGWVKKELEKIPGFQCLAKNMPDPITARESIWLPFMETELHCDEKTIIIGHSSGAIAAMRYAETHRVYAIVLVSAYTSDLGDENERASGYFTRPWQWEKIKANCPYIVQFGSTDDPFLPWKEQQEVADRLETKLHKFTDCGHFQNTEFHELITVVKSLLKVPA
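Test system: recombinant human RBBP9; Timing: 30 min then 45 min, 25 °C; Detection: fluorescence polarization; Control set: RBBP9 with DMSO as uninhibited control, no-protein wells as full inhibition; Compound dosing: one concentration, 7.94 µM nominal, 0.794% DMSO; Probe or stimulus: FP-Rh activity-based probe, 375 nM before mixing.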
EBV gp42 inh: inhibitors of Epstein-Barr virus glycoprotein 42; 0.42% of 220,000 active; Fluorescence polarization binding assay, mP read-out; inhibition, % (tested at 21.74 µM); AID 1085; Q1HVG2; in the data active = inhibition above about 50%
Target sequence (Q1HVG2 whole entry, looked up): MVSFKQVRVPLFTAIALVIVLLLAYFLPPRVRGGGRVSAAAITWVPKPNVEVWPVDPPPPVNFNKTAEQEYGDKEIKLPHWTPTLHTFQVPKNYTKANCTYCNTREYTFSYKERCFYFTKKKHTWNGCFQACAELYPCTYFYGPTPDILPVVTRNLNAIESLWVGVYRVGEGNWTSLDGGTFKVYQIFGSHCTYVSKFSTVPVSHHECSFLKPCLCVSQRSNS
eIF4E 4G PPI: inhibitors of eIF4E and eIF4G interaction in translation initiation; P63073+Q04637; TR-FRET eIF4E-eIF4GI(517-606) binding, 2 h; inhibition, % at 21.7 µM; 0.37% of 220,000 active
14-3-3 Bad PPI: disrupts binding of bovine 14-3-3 zeta to phospho-Bad peptide; P63103; TR-FRET 14-3-3zeta/Dy647-pBad peptide displacement, 1 h; inhibition, % at 21.7 µM; 0.71% of 220,000 active;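 active = inhibition above about 70%, limit read from the data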
RBBP9 confirm: human RBBP9 inhibition, confirmation; shares compounds with RBBP9 inh; recombinant RBBP9, FP-Rh probe fluorescence polarization; inhibition, % at 7.94 µM; 36% of 410 active; AID 1537;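 active = inhibition above the hit cutoff derived for the primary screen, cut at about 15% in these data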
Numbers stand for hits; n = inactive; x = no result shown. Sampled rows, rich in hits. Any-hit rate of the full collection: about 3.7%.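 The calls were made as follows, unless noted: active = inhibition above about 30% (limit read from the data); inactive = the rest.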

SMILES | WT yeast gro inh | p47phox inh | RBBP9 inh | EBV gp42 inh | eIF4E 4G PPI | 14-3-3 Bad PPI | RBBP9 confirm
COc1ccc(OC)c(CCNC(=O)Cn2cccc2C(=O)c2ccccc2C)c1 | n | n | 15 | n | n | n | n
CC(=O)c1ccc(N2CCN(c3ccc(S(=O)(=O)N4CCN(C)CC4)cn3)CC2)cc1 | n | n | n | n | n | n | x
Cc1ccsc1C=Nc1ccc(O)cc1 | n | n | 15 | n | n | n | n
O=C(OCC(=O)N1CCN(C(=O)c2ccco2)CC1)c1ccccc1OCc1ccc(Cl)cc1 | n | n | 20 | n | n | n | n
CCOC(=O)C1(Cc2cccc(OC)c2)CCN(Cc2cccc(OC)c2OC)CC1 | n | n | n | n | n | n | x
Nc1nc(SCC(=O)N2CCCCCC2)[nH]c(=O)c1NC(=O)c1ccco1 | n | n | 15 | n | n | n | 64
O=C(c1cnc2sccn2c1=O)N1CCc2ccccc2C1 | n | n | n | n | n | n | x
CC(NCc1ccc(F)cc1)C(=O)Nc1cc(S(=O)(=O)N2CCCCC2)ccc1Cl (configuration not stated) | n | n | n | n | n | n | x
COc1cccc(C(=O)/C(C#N)=N/Nc2cccc(-c3ccnc(C)n3)c2)c1 | x | n | n | n | n | n | x
C=CCN=c1scc(-c2ccco2)n1/N=C/c1ccc(O)c(O)c1O | x | n | 48 | n | n | n | 84
Cc1cc(C2=NNC(=NC3CC3)SC2)c(C)n1-c1ccccc1 | n | n | 58 | n | n | n | 22
O=C(CNC(=S)N(Cc1ccccc1)Cc1ccccc1F)NCc1ccc(Cl)cc1 | 81 | n | n | n | n | n | x
CC(=O)Nc1nc(-c2ccc(Cl)cc2)nc(C)c1C(C)=O | n | n | n | n | n | 86 | x
C=CCn1c(=O)c2c(C)c(C)sc2n2c(Nc3ccc(OC)cc3)nnc12 | n | n | 16 | n | n | n | n
Cc1ccc(NC(=S)NCC2CCCO2)cc1 (configuration not stated) | n | n | n | n | x | x | x
CCN(C(=O)C1CCCCC1)c1nnc(-c2cccnc2)s1 | n | n | 14 | n | n | 77 | n
CCOC(=O)C(C(C)=O)c1c(Br)c(O)c(O)c2c(C(=O)c3ccc(C)cc3)coc12 (configuration not stated) | n | n | 24 | n | n | n | 17
CN=c1scc(-c2cccs2)n1/N=C/c1ccc(O)c(O)c1O | n | n | 32 | n | n | n | 83
Oc1ccc(-c2cnns2)c(O)c1 | n | n | 41 | n | n | n | 56
CCCc1cc2c(=O)c(-c3nc4ccccc4s3)c(COCC(=O)O)oc2cc1O | n | n | n | n | n | n | x
CC(C)C(=O)N(c1cc2sc(=O)oc2c2ccccc12)S(=O)(=O)c1cccs1 | 92 | n | 32 | n | n | n | n
COc1ccc(OC)c(NC(=S)NCCC(c2ccccc2)c2ccccc2)c1 | x | x | n | x | x | x | x
Cc1cc(C(=O)NNS(=O)(=O)c2cccc(Cl)c2)nn1C(C)(C)C | x | n | n | n | n | n | x
CCCNc1cc(=S)nc(N)[nH]1 | x | n | n | n | n | n | x
CC1(C)CC(=O)C=C(C(=O)N2CCCC(C(=O)c3cccc(Cl)c3)C2)O1 (configuration not stated) | n | n | n | n | n | n | x
SMILES | WT yeast gro inh | p47phox inh | RBBP9 inh | EBV gp42 inh | eIF4E 4G PPI | 14-3-3 Bad PPI | RBBP9 confirm
CCOC(=O)/C(C#N)=C/c1c(Oc2cccc(C)c2)nc2c(C)cccn2c1=O | n | n | n | n | n | n | x
CCC(=O)NC(=S)NNC(=O)COc1ccc(Br)cc1 | n | n | n | n | n | n | x
CCN1CCN(C(=O)C2(NC(=O)Nc3ccccc3Cl)CCCCC2)CC1 | n | n | 16 | n | n | n | n
O=[N+]([O-])c1ccc(Sc2cccc[n+]2[O-])c2nonc12 | x | n | 19 | n | n | n | 50
COC(=O)c1nc(NC2=NCCCCC2)n[nH]1 | n | n | n | n | n | n | x
O=[N+]([O-])c1ccc(Cl)c(C2Nc3cccc4cccc(c34)N2)c1 | n | n | 35 | n | n | n | 37
CN1C(=O)C(O)(CC(=O)/C=C/c2ccco2)c2cc(Br)ccc21 (configuration not stated) | n | n | n | n | n | 83 | x
CC(C)C(c1nnnn1C1CCCC1)N1c2ccccc2CC1C (configuration not stated) | 63.8 | n | n | n | n | n | x
CC(=O)Nc1ccc(OCC[n+]2cccc(C(N)=O)c2)cc1 | n | x | 14 | n | n | n | n
CC(C)NC(=O)CNc1ccc(C(F)(F)F)cc1[N+](=O)[O-] | n | n | n | n | n | n | x
Cc1ccccc1-c1nc2cc(N)ccc2o1 | n | n | n | n | n | n | x
O=C(NCc1ccco1)C1CC(c2cccc([N+](=O)[O-])c2)=NO1 (configuration not stated) | n | n | 17 | n | n | n | n
CCN(CC)c1cccc(OC2=NS(=O)(=O)c3ccccc32)c1 | n | n | 19 | n | n | n | 16
CCOC(=O)c1c(C)oc2c1C(=O)c1ccccc1C2=O | n | n | n | n | n | n | x
S=C(Nc1ccccn1)NC1CCCC1 | n | n | n | n | n | n | x
COc1cc(/C=C2/CCc3ccccc3C2=O)cc(OC)c1OC | n | n | n | n | n | n | x
O=C(CCCCCN1C(=O)c2ccccc2C1=O)NCc1ccccn1 | n | n | n | n | n | 77 | x
OC1(c2cccnc2)CCN(Cc2nnnn2C2CCCCC2)CC1 | n | n | n | n | n | 84 | x
CCC(CC)NC(=O)c1cccc(NC(=O)C(C)C)c1 | n | n | n | n | n | n | x
Cc1cc(=O)n2[nH]cnc2n1 | n | n | n | n | n | n | x
CCO[C@@H]1OC(C(=O)NCc2ccccc2)=C[C@H](C2CCCCC2)[C@H]1CCCO | n | n | n | n | n | n | x
COC(=O)COc1cccc2c(=O)n(CC(=O)NCCc3ccccc3)ccc12 | n | n | 18 | n | n | n | n
O=C(O)CC(NC(=O)Cc1ccc(Cl)cc1)c1ccco1 (configuration not stated) | n | x | n | n | n | n | x
CC1=CC(C)(C)N(S(=O)(=O)c2ccc(C)cc2)c2cc(C)ccc21 | 76 | n | 21 | n | n | n | n
Cc1cc(C)nc(SCc2ccc(C(=O)O)o2)n1 | n | n | 15 | n | n | n | n
Oc1[nH]c(=S)sc1C=C1N=c2ccccc2=N1 | x | n | n | n | n | n | x
O=C(NNC(=O)c1sccc1-n1cccc1)c1cccc(Cl)c1 | n | n | n | 67 | n | n | x
C=C(C)CCOC(=O)C(CC(=O)O)NCc1ccco1 (configuration not stated) | x | n | n | n | n | n | x

Screening results as filed in PubChem.
